# Compounds with a hit are over-represented: about 2.1% of the library has one in this group of screens.
# LMPTP inh = LMPTP phosphatase inhibitors, primary screen, biochemical, fluorescence intensity, uHTS | recombinant LMPTP-A, OMFP fluorogenic substrate | inhibition, % at 20 µM | hit rate 0.22% among 360,000 | AID 651560, 2012;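 active = compounds that cut the enzyme signal by at least half of the control window in the single-dose screen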;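 also: plate controls were DMSO wells with enzyme plus substrate for no effect and substrate without enzyme for full effect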
#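 material = LMPTP-A | quantity = 0.625 nM enzyme | reagent = OMFP substrate, 400 µM final | buffer or medium = Bis-Tris pH 6.0, DTT, detergent | detection = endpoint fluorescence intensity from OMFP dephosphorylation | dosing = single 20 µM dose | read-out basis = % inhibition relative to no-enzyme and uninhibited control wells | control set = no-enzyme and uninhibited controls | timing = 50 min at room temperature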
# SUMO1-SIM PPI = modulators of SUMO1 protein-protein interactions, primary screen, biochemical, uHTS; inhibition, % at 20 µM; AID 602429, 2012; Small ubiquitin-related modifier 1 (Homo sapiens), P63165; hit rate 0.33% among 360,000; SUMO1 binding to a labelled peptide, TR-FRET, 1 h; in the data active = inhibition above about 37%
# Target sequence (P63165 whole entry, looked up): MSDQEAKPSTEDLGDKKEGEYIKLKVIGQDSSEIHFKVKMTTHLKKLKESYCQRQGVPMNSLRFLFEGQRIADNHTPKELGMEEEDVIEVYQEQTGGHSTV
# Scp1 inh = Scp-1 phosphatase inhibitors, primary screen, biochemical, colorimetric, uHTS. Recombinant Scp1, phosphopeptide, malachite green phosphate absorbance. Carboxy-terminal domain RNA polymerase II polypeptide A small phosphatase 1 (Homo …. hit rate 0.88% among 340,000. inhibition, % at 20 µM;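 active = inhibition above about 50% at 20 µM, limit read from the data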;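 also: plate controls were DMSO wells with enzyme for no effect and wells lacking enzyme for full effect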
#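 assay system = SCP-1 phosphatase catalytic domain, residues 76-261 | buffer or medium = 50 mM Tris acetate pH 5.5, 0.005% Tween-20, 10 mM MgCl2 | incubation = enzyme reaction 45 min at room temperature, colour 5 min, stabilisation 30 min | signal = Phosphate-binding colour reagent, absorbance read at 630 nm | measure = % inhibition at 20 µM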
# GRK2 aptamer HTS = compounds blocking aptamer binding on GRK2 – biochemical, human GRK2, bead flow cytometry, HTS, primary screen; hit rate 0.59% among 330,000; Beta-adrenergic receptor kinase 1 (Homo sapiens), P25098; inhibition of aptamer binding, % at 10 µM; FAM-aptamer displacement from GRK2;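 active = inhibition of aptamer binding above 40%, roughly 3 SD of noise, on plates passing a quality check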;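 also: median bead fluorescence of bound FAM aptamer so fluorescent compounds give negative values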
# STEP block = STEP phosphatase inhibitors, primary screen, biochemical, fluorescence intensity, uHTS | inhibition, % at 20 µM | recombinant STEP, OMFP fluorogenic substrate | hit rate 0.25% among 360,000 | Tyrosine-protein phosphatase non-receptor type 5 (Homo sapiens), P54829;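 active = inhibition at 20 µM, scaled per plate between control wells, above about 37%, limit read from the data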;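 also: 0% = DMSO with enzyme and substrate and 100% = substrate only without enzyme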
# Target sequence (P54829 whole entry, looked up): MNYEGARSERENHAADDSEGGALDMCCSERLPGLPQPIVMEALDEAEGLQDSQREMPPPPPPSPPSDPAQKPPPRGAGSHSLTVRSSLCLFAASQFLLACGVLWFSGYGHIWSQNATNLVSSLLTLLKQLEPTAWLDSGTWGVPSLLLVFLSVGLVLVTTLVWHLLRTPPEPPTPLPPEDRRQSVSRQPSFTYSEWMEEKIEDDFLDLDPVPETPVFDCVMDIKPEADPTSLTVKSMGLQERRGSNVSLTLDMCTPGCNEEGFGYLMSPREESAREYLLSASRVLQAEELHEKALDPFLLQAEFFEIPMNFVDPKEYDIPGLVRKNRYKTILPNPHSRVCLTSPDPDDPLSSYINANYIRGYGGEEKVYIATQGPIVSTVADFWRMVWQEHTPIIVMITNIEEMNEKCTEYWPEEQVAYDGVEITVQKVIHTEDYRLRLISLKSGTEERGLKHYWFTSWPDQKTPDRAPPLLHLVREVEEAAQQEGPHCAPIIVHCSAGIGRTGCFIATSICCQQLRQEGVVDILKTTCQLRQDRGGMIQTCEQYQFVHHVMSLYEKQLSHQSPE
#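 material = STEP tyrosine phosphatase | reagent = fluorogenic phosphatase substrate OMFP at 25 µM final | doses = single compound dose of 20 µM, 1% DMSO final | schedule = 20 min reaction, room temperature, in the dark | measured by = fluorescence, 480/540 nm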
# DNMT1 inh = human DNMT1 methyltransferase inhibitors, primary screen, biochemical, molecular beacon, fluorescence, HinP1I cleavage, uHTS; inhibition (reported as % activation of signal), % at 10 µM; hit rate 0.83% among 360,000; AID 588458, 2011; in the data active = inhibition above about 50%
# GRK2 CP1 = GRK2 aptamer-displacing inhibitors, retest, confirmation, biochemical, cherry pick 1, bead flow cytometry; shares compounds with GRK2 aptamer HTS; AID 504451, 2011; aptamer displacement, % at 10 µM; bead-bound GRK2, FAM-aptamer displacement; hit rate 4% among 2,000;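 active = aptamer displacement above 40%, near three times the noise of non-fluorescent compounds, on plates passing quality checks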;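 also: negative values mostly reflect intrinsic compound fluorescence rather than true enhancement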
# Aptamer quench SP = quenches fluorescent RNA aptamer, GRK2 hit artifact; shares compounds with GRK2 aptamer HTS; Carboxyfluorescein RNA aptamer on beads, flow cytometry quenching; hits give low values; fluorescence response (% of DMSO), % at 10 µM; 2,000 tested, under 10 active; AID 504580;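 active = compounds that quench the bead-bound fluorescent RNA probe, cutting fluorescence to under half of the solvent control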;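 also: counterscreen run without GRK2 so only probe quenching by compound is measured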
# * hit, by the source's call; . = no result given.
SMILES,LMPTP inh,SUMO1-SIM PPI,Scp1 inh,GRK2 aptamer HTS,STEP block,DNMT1 inh,GRK2 CP1,Aptamer quench SP
CCC(C)Nc1nc2c(c(=O)[nH]c(=O)n2C)n1CCC(C)C (stereo not given),1,-1,0,52*,2,-2,0,101
O=C1C=C(Nc2ccc(O)cc2)CC(c2ccco2)C1 (stereo not given),0,0,-1,3,-1,-8,.,.
Cc1occc1C(=O)N/N=C/c1ccc(-c2ccccc2)cc1,3,-4,7,1,7,2,.,.
OC[C@@H]1CN(Cc2ccco2)C[C@H](n2cnc3c(N4CCN(c5ccccc5)CC4)ncnc32)O1,0,12,.,.,0,2,.,.
Cc1ccnc(NC(=O)COC(=O)c2ccc(F)cc2F)n1,1,7,32,24,2,8,6,95
Cc1nn(-c2ccc(F)cc2)c(-n2cccc2)c1C(=O)N1CCN(C(=O)c2ccco2)CC1,-2,-1,-5,0,0,2,.,.
CC(=O)Nc1sc(N/N=C\c2ccc(O)cc2)nc1-c1cccs1,0,-11,2,81*,-2,-12,1,106
Cc1ccc2c(c1)Oc1ccc([N+](=O)[O-])cc1C(=O)N2,0,-11,-8,2,0,8,.,.
NC(c1ccccc1)c1csc(NC(=O)NCC2CCCCC2)n1 (stereo not given),-3,-4,.,.,-2,-1,.,.
O=C1CCCN1CCCNC(=S)Nc1ccc(Nc2ccccc2)cc1,2,3,3,40,17,0,.,.
Cc1nc(SCC(=O)NCc2ccco2)c2c3c(sc2n1)CCCC3,2,1,9,0,5,0,.,.
COc1cc2cc(CCOC(=O)N3CCCCC3)oc(=O)c2cc1OC,-1,2,-3,42*,0,3,-2,98
Cn1cc(C(=O)OCC2CCN(CCNS(C)(=O)=O)CC2)c2ccccc21,0,5,-11,0,3,-1,0,96
COc1ccc(OC)c(-n2c(SCC(N)=O)nnc2-c2c[nH]c3ccccc23)c1,0,8,-6,0,-2,-1,.,.
Cc1ccc(S(=O)(=O)NCC(=O)OCc2csc(-c3ccccc3)n2)cc1,3,-3,9,0,2,-5,.,.
COc1ccccc1N(CC(O)Cn1ccnc1C)S(=O)(=O)c1ccc(C)cc1 (stereo not given),7,2,17,0,-7,6,.,.
COc1ccc(CN2CCC(n3nccc3NC(=O)CCc3ccccc3)CC2)c(C)c1C,-2,0,0,.,-2,-1,.,.
O=C(CCC(=O)N1CCOCC1)NCc1cccc(C(F)(F)F)c1,0,-4,-6,3,0,7,.,.
Cc1cccc(-n2ccc(=O)c(C(=O)Nc3ccc(S(=O)(=O)Nc4nccc(C)n4)cc3)n2)c1,1,0,-3,94*,2,4,1,99
CS(=O)(=O)N(CC(N)=O)c1cccc(Br)c1,-1,-2,-3,1,0,-1,.,.
CCOC(=O)C1=C(C)N=C2SCCC(=O)N2[C@@H]1c1cccs1,0,-5,0,1,1,-6,.,.
O=C(NCc1ccccc1CN1CCCC1)C1CCN(C(=O)c2ccc(F)cc2)CC1,0,-15,-4,69*,-2,-3,-46,120
CN(C)C(=O)c1cccc(-c2cnc3cccnn23)c1,-1,-7,.,.,2,13,.,.
Cc1ccc(CN(C)C(=O)c2cccc(S(=O)(=O)N3CCc4ccccc4C3)c2)o1,1,2,-5,4,-5,-8,.,.
CNC(=O)Nc1cc(NC(=O)NC)cc(C(F)(F)F)c1,-1,-3,-5,3,-2,3,.,.
SMILES,LMPTP inh,SUMO1-SIM PPI,Scp1 inh,GRK2 aptamer HTS,STEP block,DNMT1 inh,GRK2 CP1,Aptamer quench SP
CN(C)c1ccc(/C=C/c2cc[n+]([O-])cc2)cc1,.,.,.,0,.,.,.,.
Cc1ccc2nc(SCC(=O)c3c[nH]c4ccccc34)[nH]c2c1,2,-5,6,58*,1,-22,-1,107
NNC(=O)c1sc2cc(C(F)(F)F)cnc2c1-c1cccnc1,1,-3,4,41*,-2,5,2,112
COc1ccc(C2c3ccc(O)cc3Oc3ncn4nc(-c5ccco5)nc4c32)cc1OC (stereo not given),1,2,-9,57*,5,-6,3,99
O=S(=O)(NC1CC(NS(=O)(=O)OCC(Cl)(Cl)Cl)C2CCCCC12)OCC(Cl)(Cl)Cl (stereo not given),-6,3,-9,74*,-1,-5,-3,100
O=C(NC1CCCCC1)c1cc(S(=O)(=O)N2CCCCC2)ccc1N1CCOCC1,-1,0,-10,42*,-1,2,-2,102
Cc1ccc(S(=O)(=O)CC(=O)c2cc3cccc(C)c3oc2=O)cc1,-1,-24,-5,0,0,5,.,.
CN1C/C(=C/c2ccsc2)C(=O)/C(=C/c2ccsc2)C1,0,-7,-10,63*,3,4,0,96
O=C(NN1C(=O)/C(=C\c2ccc(O)c([N+](=O)[O-])c2)SC1=S)c1ccccc1Cl,3,-2,-3,2,14,0,.,.
COc1ccc(C2(CCN)CC(C)N(C)CC2C)cc1 (stereo not given),-12,3,-12,0,-10,-9,.,.
COCCNC(=O)c1ccc(CS(=O)(=O)c2ccccc2OC)o1,-1,3,-5,50*,-3,0,-1,95
COc1ccc(C(C(=O)NC2CCCC2)N(C(=O)c2snc(-c3ccc(F)cc3)c2N)c2ccc(F)cc2)cc1 (stereo not given),-1,2,-2,72*,5,26,8,103
Cc1ccc(S(=O)(=O)/N=C(\c2ccccc2)N(C)S(=O)(=O)c2ccc(C)cc2)cc1,-3,2,-9,66*,0,-4,-3,96
COc1cc(C(=O)OCc2csc(CC(=O)Nc3ccccc3C)n2)ccc1OCC(C)C,3,6,-9,.,2,-9,.,.
